For data set [1], the species on record is Homo sapiens. Description: Irreversible inhibition of His-tagged p97 delta N mutant (unknown origin) using PNP as substrate assessed as activity recovered at 780 nM after 2 hrs by dialysis relative to control. On the set-up: scale not given: the % may be the effect or the level left.
In data set [2] the target is T1, Transitional endoplasmic reticulum ATPase (Homo sapiens, UniProt P55072). Description: Noncompetitive inhibition of p97 (unknown origin) using increasing concentration of ATP preincubated for 10 mins followed by ATP addition and measured after 2 hrs by UV-based two-step endpoint assay.
Target sequence in this assay (P55072 2-806 limits assumed): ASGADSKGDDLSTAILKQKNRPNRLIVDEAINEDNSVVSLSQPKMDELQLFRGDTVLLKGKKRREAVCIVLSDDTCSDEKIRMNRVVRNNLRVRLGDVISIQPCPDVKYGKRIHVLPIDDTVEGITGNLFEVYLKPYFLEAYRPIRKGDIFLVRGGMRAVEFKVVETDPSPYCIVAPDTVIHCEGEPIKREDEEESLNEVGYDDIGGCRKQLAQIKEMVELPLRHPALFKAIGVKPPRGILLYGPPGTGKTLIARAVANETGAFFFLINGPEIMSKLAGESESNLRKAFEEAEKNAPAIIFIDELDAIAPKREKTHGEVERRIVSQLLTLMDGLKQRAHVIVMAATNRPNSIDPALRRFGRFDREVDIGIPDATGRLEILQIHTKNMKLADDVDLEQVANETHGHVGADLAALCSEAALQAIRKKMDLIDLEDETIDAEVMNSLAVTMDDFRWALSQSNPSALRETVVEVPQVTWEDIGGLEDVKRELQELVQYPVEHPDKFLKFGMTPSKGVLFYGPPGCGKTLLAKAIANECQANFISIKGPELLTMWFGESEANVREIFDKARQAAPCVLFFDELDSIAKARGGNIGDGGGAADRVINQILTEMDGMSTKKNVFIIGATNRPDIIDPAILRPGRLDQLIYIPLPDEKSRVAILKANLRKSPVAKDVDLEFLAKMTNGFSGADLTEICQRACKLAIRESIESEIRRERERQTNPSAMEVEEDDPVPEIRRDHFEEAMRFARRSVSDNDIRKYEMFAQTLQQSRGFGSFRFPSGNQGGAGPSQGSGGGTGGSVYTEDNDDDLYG
For data set [3], the target named is T1, Transitional endoplasmic reticulum ATPase. The experiment in a line: Irreversible inhibition of His-tagged p97 (unknown origin) using PNP as substrate assessed as activity recovered at 780 nM after 2 hrs by dialysis relative to control. Details: scale not given: the % may be the effect or the level left.
Target sequence in this assay (P55072 2-806 limits assumed): as above
Data set [4] has the same target. Description: Irreversible inhibition of p97 ATPase activity in human HEK293T cells based Ubv-GFP cells assessed as increase Ub-v-GFP accumulation at 2 uM incubated for 1 hr followed by culturing in drug-free medium for additional 3 hrs by Western blot analysis. The class given is cell-based. Summed up: (§1)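 Ub-v-GFP reporter cells (HEK293T-based, 3 × 10⁵) seeded on poly-D-lysine-coated wells and grown overnight. Inhibitor added at 2 μM and kept 4 h at 37 °C (scheme A), or removed after 1 h, cells washed once with PBS, then 3 h in drug-free medium (scheme B). Whole-cell Laemmli extracts immunoblotted for Ub-v-GFP, with anti-p97 as loading control.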
(In general: Immunoblotting shows a protein as a band on a membrane.)
Target sequence in this assay (P55072 2-806 limits assumed): as above

The target is the same in data set [5]. Description: Inhibition of p97 in human A373 cells co-expressing US11 and HA-tagged MCH class 1 heavy chain H2A assessed as MHC class 1 heavy chain accumulation at 2 uM after 1 hr by Western blot analysis. The class given is cell-based.
Target sequence in this assay (P55072 2-806 limits assumed): as above
The target is the same in data set [6]. Description: Irreversible inhibition of p97 ATPase activity in human HEK293T cells based Ubv-GFP cells assessed as increase Ub-v-GFP accumulation at 2 uM incubated for 4 hrs by Western blot analysis. Format: cell-based. Summed up:
as §1
Target sequence in this assay (P55072 2-806 limits assumed): as above

In data set [7] the test system is Transitional endoplasmic reticulum ATPase (Homo sapiens), P55072 [UNDEFINED MUTATION]. Description: Irreversible inhibition of His-tagged p97 C552A mutant (unknown origin) using PNP as substrate assessed as activity recovered at 780 nM after 2 hrs by dialysis relative to control. Details: scale not given: the % may be the effect or the level left.
Data set [8] deals with Proteasome. The experiment in a line: Inhibition of proteasome in human HEK293T cells stably expressing YFP delSS TCRalpha assessed as reduction in deltaSS TCRalpha-YFP degradation at 2 uM MG132 incubated overnight by Western blot analysis.
Data set [9] addresses T1, Transitional endoplasmic reticulum ATPase. The experiment in a line: Inhibition of p97 ATPase activity in human HEK293T cells based Ubv-GFP cells assessed as increase Ub-v-GFP accumulation at 2 uM after 4 hrs by Western blot analysis. The class given is cell-based. In short, it runs like this:
as §1
Target sequence in this assay (P55072 2-806 limits assumed): as above

For data set [10], the system named is MIA PaCa-2. Description: Antiproliferative activity against human MIAPaCa2 cells. The class given is functional, cell-based.
Data set [11] addresses T1, Transitional endoplasmic reticulum ATPase. Description: Inhibition of His-tagged p97 (unknown origin) in presence of ATP and PNP by UV-transparent microplate assay. The following applies: read-out: Ki(app).
Target sequence in this assay (P55072 whole entry): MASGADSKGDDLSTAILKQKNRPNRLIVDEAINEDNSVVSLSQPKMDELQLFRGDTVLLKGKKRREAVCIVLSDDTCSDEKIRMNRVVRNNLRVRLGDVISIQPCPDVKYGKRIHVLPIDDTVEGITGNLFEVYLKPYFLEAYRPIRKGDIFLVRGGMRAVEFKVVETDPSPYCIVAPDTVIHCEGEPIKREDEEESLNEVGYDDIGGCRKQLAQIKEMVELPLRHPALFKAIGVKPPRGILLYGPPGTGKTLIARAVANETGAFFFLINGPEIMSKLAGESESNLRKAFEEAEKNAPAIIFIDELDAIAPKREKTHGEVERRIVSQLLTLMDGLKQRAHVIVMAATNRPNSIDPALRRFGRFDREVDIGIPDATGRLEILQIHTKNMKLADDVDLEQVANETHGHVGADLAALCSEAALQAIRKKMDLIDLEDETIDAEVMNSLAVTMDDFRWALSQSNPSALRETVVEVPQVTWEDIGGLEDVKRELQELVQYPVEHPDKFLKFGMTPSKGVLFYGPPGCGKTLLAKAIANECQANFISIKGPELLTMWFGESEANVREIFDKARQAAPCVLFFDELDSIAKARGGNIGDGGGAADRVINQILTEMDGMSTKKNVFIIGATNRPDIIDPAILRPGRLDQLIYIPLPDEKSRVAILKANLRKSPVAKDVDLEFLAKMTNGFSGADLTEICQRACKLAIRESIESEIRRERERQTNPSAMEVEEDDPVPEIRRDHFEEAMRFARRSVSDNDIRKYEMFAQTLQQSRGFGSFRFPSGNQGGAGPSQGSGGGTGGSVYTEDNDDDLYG
Data set [12] shares this target. The experiment in a line: Irreversible inhibition of p97 in human A373 cells co-expressing US11 and HA-tagged MCH class 1 heavy chain H2A assessed as MHC class 1 heavy chain degradation at 2 uM incubated for 1 hr followed by further incubation in drug-free medium in presence of cycloheximide by Western blot analysis.
Data set [13] can be described thus: GSH reactivity in PBS buffer assessed as GSH adduct formation at 1 uM after presence of GSH by LC-MS/MS analysis. The class given is physicochemical. Summed up: (§2)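 Compound at 1 μM incubated at 37 °C with 5 mM GSH plus a stable internal standard in 0.1 M potassium phosphate, pH 7.4, 10% acetonitrile. Reaction started by GSH addition. GSH conjugate formation checked at the end of incubation.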

Data set [14] in a line: GSH reactivity in PBS buffer assessed as half life at 1 uM after presence of GSH by LC-MS/MS analysis. The class given is physicochemical. The following applies: PBS buffer with GSH. In short, it runs like this:
as §2

Data set [15] concerns the target T1, Transitional endoplasmic reticulum ATPase. The experiment in a line: Reversible inhibition of p97 in human A373 cells co-expressing US11 and HA-tagged MCH class 1 heavy chain H2A assessed as half life for MHC class 1 heavy chain degradation at 2 uM incubated for 1 hr followed by further incubation in drug-free medium in presence of cycloheximide by Western blot analysis. The class given is cell-based. Summed up: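 They were then moved to inhibitor-free medium containing cycloheximide (50 μg/mL) and sampled at set time points. Lysates were immunoblotted for heavy chain turnover.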

In data set [16] the test system is Transitional endoplasmic reticulum ATPase (Homo sapiens), P55072 [UNDEFINED MUTATION]. The experiment in a line: Reversible inhibition of His-tagged p97 C552A mutant (unknown origin) using PNP as substrate assessed as activity recovered at 3200 nM after 2 hrs by dialysis relative to control. On the set-up: scale not given: the % may be the effect or the level left.

Data set [17] addresses T1, Transitional endoplasmic reticulum ATPase. Description: Reversible inhibition of His-tagged p97 (unknown origin) using PNP as substrate assessed as activity recovered at 3200 nM after 2 hrs by dialysis relative to control. Details: scale not given: the % may be the effect or the level left.
Data set [18] has as its system Proteasome. Description: Irreversible inhibition of proteasome in human A373 cells co-expressing US11 and HA-tagged MCH class 1 heavy chain H2A assessed as MHC class 1 heavy chain degradation at 20 uM incubated for 1 hr followed by further incubation in drug-free medium in presence of cycloheximide by Western blot analysis.
The subject of data set [19] is Proteasome. The experiment in a line: Inhibition of proteasome in human HEK293T cells based Ubv-GFP cells assessed as increase Ub-v-GFP accumulation at 20 uM after 4 hrs by Western blot analysis.
The test system of data set [20] is Proteasome. The experiment in a line: Inhibition of proteasome in human HEK293T cells stably expressing YFP delSS TCRalpha assessed as reduction in deltaSS TCRalpha-YFP degradation at 10 uM MG132 incubated overnight by Western blot analysis.
Data set [21] deals with Proteasome. Description: Irreversible inhibition of proteasome in human HEK293T cells based Ubv-GFP cells assessed as increase Ub-v-GFP accumulation at 20 uM incubated for 1 hr followed by culturing in drug-free medium for additional 3 hrs by Western blot analysis.
For data set [22], the system named is Proteasome. Description: Irreversible inhibition of proteasome in human HEK293T cells based Ubv-GFP cells assessed as increase Ub-v-GFP accumulation at 20 uM after 4 hrs by Western blot analysis. In short, it runs like this:
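Ub-v-GFP reporter cells (HEK293T-based, stably expressing this short-lived proteasome substrate) seeded at 3 × 10⁵ per well on poly-D-lysine, grown overnight, then exposed to MG132 for 4 h at 37 °C. Whole-cell extracts in Laemmli buffer were run on SDS-PAGE and immunoblotted for Ub-v-GFP, with anti-p97 as loading control.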

As usually defined, the EC50 is the midpoint of the concentration-response curve. As usually defined, the half-life is how long it takes for the measured level to halve.

Calls of active or inactive are those of the source. The calls are words filed in the database; no cut-off is given here. Where a SMILES comes first, the peptide text is derived from it. [ ]: non-standard residue; d: D form. The star is where a group is joined. Nva = CCC[C@H](N)C(=O)O; Cbz = O=C(OCc1ccccc1)*

Sequence of Transitional endoplasmic reticulum ATPase (Homo sapiens), P55072 [UNDEFINED MUTATION] (P55072 whole entry, looked up, stated change not applied): as the sequence (P55072 whole entry) above

Turning to `CC#CC(=O)Nc1cccc2c1cc(C)n2-c1nc2c(c(NCc3ccccc3)n1)CCCC2`, the Activity in data set [1] was 0%; in [3] it was 3%; in data set [7] it was 6%. For the same compound, the inhibition entry in data set [2], in data set [4], in [5], in [6], in data set [9] and in [12] was “Active” each time. Also, the inhibition entry in data set [8] is “inactive”. Besides, in [10], a half-maximal response (EC50) required 436 nM. In addition, the Ki in [11] was found to be 33.2 nM.

In turn, `CC#CC(=O)Nc1cccc2c1cc(C)n2-c1nc2c(c(NCc3ccccc3)n1)COCC2` displayed an EC50 in data set [10] of 600 nM. Moreover, the Ki in [11] worked out at 32.3 nM.

With `C#CCNC(=O)c1cccc2c1cc(C)n2-c1nc2c(c(NCc3ccccc3)n1)CCCC2`, the inhibition entry in data set [6] and in data set [9] was “Active” throughout. This compound gave an EC50 in [10] of 470 nM. Besides, the Ki in data set [11] is 30.6 nM.

Consider `CCCC#CC(=O)Nc1cccc2c1cc(C)n2-c1nc2c(c(NCc3ccccc3)n1)CCCC2`, for which, in [9], the inhibition result is “Active”. In data set [10], this compound registered an EC50 of 1570 nM. For the same compound, the Ki in data set [11] amounted to 26.9 nM.

For the compound `CCC(=O)Nc1cccc2c1cc(C)n2-c1nc2c(c(NCc3ccccc3)n1)CCCC2`, in [9], the inhibition entry is “Active”. Also, the EC50 in [10] was 1010 nM. Also, the Ki in [11] was 20.8 nM.

With `CC#CCNC(=O)c1cccc2c1cc(C)n2-c1nc2c(c(NCc3ccccc3)n1)CCCC2`, in data set [13], the Activity result was “Not Active”. Besides, the half-life at 1 µM in data set [14] is > 24 h. Moreover, the inhibition entry in [6] and in data set [9] was “Active” in each case. This compound had a half-maximal effective concentration (EC50) in [10] of 723 nM. Further, in data set [11], the Ki was 37.3 nM.

As for `C#CCNC(=O)c1cccc2c1cc(C)n2-c1nc2c(c(NCc3ccccc3)n1)COCC2`, the inhibition result in [6] and in [9] was “Active” in each case. Also, the EC50 in data set [10] was 1080 nM. The Ki in [11] came out at 18.6 nM.

Turning to `CCCNC(=O)c1cccc2c1cc(C)n2-c1nc2c(c(NCc3ccccc3)n1)CCCC2`, it took 608 nM to reach a half-maximal effect in data set [10] (EC50). Further, the Ki in data set [11] came out at 40.8 nM.

`C#CC(=O)Nc1cccc2c1cc(C)n2-c1nc2c(c(NCc3ccccc3)n1)CCCC2` yielded an EC50 in [10] of 131 nM. Moreover, the Ki in data set [11] was 37.9 nM.

As for `Cc1cc(OCc2nnc(SC3CCCC3)n2-c2cccnc2)ccc1-c1ccc(S(C)(=O)=O)cc1`, the inhibition result in [5] was “Active”. The T1/2 in data set [15] is < 1 h. Further, the inhibition entry in data set [8] is “inactive”.

In the case of `C=CC(=O)Nc1cccc2c1cc(C)n2-c1nc2c(c(NCc3ccccc3)n1)COCC2`, the concentration giving a half-maximal response (EC50) in data set [10] came to 880 nM. In addition, the Ki in [11] turned out to be 26.6 nM.

Take `COc1cccc2c(NCc3ccccc3)nc(-n3c(N)nc4ccccc43)nc12`: the Activity in data set [16] is 100%; in data set [17] it was 82%.

In the case of `Cc1cc2c(C(=O)NCC#N)cccc2n1-c1nc2c(c(NCc3ccccc3)n1)CCCC2`, the inhibition entry in data set [9] is “Active”. In [10], this compound yielded an EC50 of 468 nM. Moreover, the Ki in [11] came to 28.1 nM.

Take `CC(C)C[C@@H](C=O)NC(=O)[C@H](CC(C)C)NC(=O)[C@H](CC(C)C)NC(=O)OCc1ccccc1` (Cbz-Leu-Leu-Leu-aldehyde): the inhibition result in [18], in [19] and in data set [20] was “Active” each time.

With `Cc1cc2c(C(=O)NCCC#N)cccc2n1-c1nc2c(c(NCc3ccccc3)n1)CCCC2`, the inhibition entry in data set [9] is “Active”. A half-maximal response in data set [10] (EC50) required 517 nM. Also, the Ki in [11] was 24.1 nM.

`C#CCCNC(=O)c1cccc2c1cc(C)n2-c1nc2c(c(NCc3ccccc3)n1)CCCC2`: in [9], the inhibition entry was “Active”. Moreover, in data set [10], a half-maximal effect (EC50) was put at 1410 nM. In addition, the Ki in [11] amounted to 24.5 nM.

On to `Cc1cc2c(C(N)=O)cccc2n1-c1nc2c(c(NCc3ccccc3)n1)CCCC2`, for which, in data set [9], the inhibition entry was “Active”. The compound further gave an EC50 in [10] of 128 nM. Besides, in [11], the Ki came to 28.6 nM.

Turning to `CCC#CC(=O)Nc1cccc2c1cc(C)n2-c1nc2c(c(NCc3ccccc3)n1)CCCC2`, the inhibition result in data set [9] is “Active”. This compound had a concentration giving a half-maximal response (EC50) in data set [10] of 463 nM. Moreover, in data set [11], the Ki worked out at 43 nM.

For the compound `CCC[C@@H](C=O)NC(=O)[C@H](CC(C)C)NC(=O)[C@H](CC(C)C)NC(=O)OCc1ccccc1` (Cbz-Leu-Leu-[Nva]-aldehyde), the inhibition entry in [21] and in [22] was “Active” throughout.

For `CC#CCNC(=O)c1cccc2c1cc(C)n2-c1nc2c(c(NCc3ccccc3)n1)COCC2`, the Activity result in data set [13] is on record as “Not Active”. Also, the half-life at 1 µM in [14] is > 24 h. Besides, the inhibition result in data set [6] and in data set [9] was “Active” throughout. The compound also gave an EC50 in data set [10] of 524 nM. Also, the Ki in data set [11] came out at 42.4 nM.

Compound `C#CC(=O)Nc1cccc2c1cc(C)n2-c1nc2c(c(NCc3ccccc3)n1)COCC2` had an EC50 in [10] of 78.7 nM. Further, the Ki in data set [11] is 32.8 nM.

The values are drawn from ChEMBL document CHEMBL4400565, “Discovery of Irreversible p97 Inhibitors” (J Med Chem, 2019).
